Measured values taken from publication PMC4049353 (Steroids, 2014).
Where “and” joins values, the source holds several entries; their conditions need not be identical. Equal values may be shown once.

Tests used:
[1] = test system: CD40L-induced NF-κB activation; assay: suppression of CD40L-induced NF-κB activation in HEK-Blue CD40L sensor cells; assay type: cell-based, human; settings: for IC50: Homo sapiens, HEK-Blue, 30 h, read-out: CD40L, IC50; for CD40L/TNFα pot.: potency ratio of CD40L assay vs TNFα assay; for rRBACD40L: relative potency from CD40L IC50, DEX = 100
How it was run: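 Reporter HEK293 cells (human CD40; NF-κB/AP-1-driven SEAP) at about 5 × 10⁴ cells/well in 1% FBS DMEM. Stimulated with CD40L (CD154, 25 ng/mL) plus test compound at 0–1000 nM (10-fold steps) for 30 h at 37°C, 5% CO₂. SEAP read by QUANTI-Blue at 620–655 nm. Five independent experiments in triplicate or quadruplicate. Percent suppression vs stimulation alone fitted to a Hill model (bottom fixed at zero; Emax and nH shared).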

[2] = test system: TNFα-induced NF-κB activation; assay: suppression of TNFα-induced NF-κB activation in HEK-Blue CD40L sensor cells; assay type: cell-based, human; settings: for IC50: Homo sapiens, HEK-Blue, 20 h, read-out: TNFα, IC50; for rRBATNFα: relative potency from TNFα IC50, DEX = 100
How it was run: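 Cells used: HEK293 stably expressing human CD40 and an NF-κB/AP-1-inducible SEAP, seeded at about 5 × 10⁴ cells/well in 1% FBS DMEM. TNFα (3 ng/mL) added with test compound at 0, 0.01, 0.1, 1.0, 10, 100 or 1000 nM; incubated 20 h at 37°C, 5% CO₂. SEAP quantified with QUANTI-Blue at 620–655 nm. Five independent experiments, triplicates or quadruplicates. Percent suppression fitted to a Hill equation (bottom zero; shared Emax and nH).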

[3] = molecular target: glucocorticoid receptor (GR); settings: cited from earlier work; for Kd: read-out: Kd,lit, consensus average of published GR binding values; for rRBAlit: relative receptor binding affinity, DEX = 100
CD40 (Homo sapiens) = CD40 (Homo sapiens) (UniProt P25942); settings: cited from earlier work
[4] = test system: NF-κB activation in HEK-Blue CD40L sensor cells; assay: ligand-induced NF-κB activation of HEK-Blue CD40L sensor cells; assay type: cell-based, human; settings: one-site specific binding model
How it was run: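 HEK293 cells stably carrying human CD40 and a SEAP reporter under the IFN-β minimal promoter with five NF-κB and five AP-1 sites. Grown in DMEM (4.5 g/L glucose, 10% FBS, 2 mM L-glutamine), then resuspended in 1% FBS medium. Stimulated with FLAG-tagged TNFα or CD40L (CD154) over a concentration series. SEAP measured with QUANTI-Blue at 620–655 nm; data fitted with a one-site specific binding model.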

CD40 = settings: read-out: Kd CD40L – CD40; cell-free binding; cited from earlier work
TNF-R1 = settings: read-out: Kd TNFα – TNF-R1; cell-free binding; cited from earlier work

Sequence of UniProt P25942 (P25942 21-277): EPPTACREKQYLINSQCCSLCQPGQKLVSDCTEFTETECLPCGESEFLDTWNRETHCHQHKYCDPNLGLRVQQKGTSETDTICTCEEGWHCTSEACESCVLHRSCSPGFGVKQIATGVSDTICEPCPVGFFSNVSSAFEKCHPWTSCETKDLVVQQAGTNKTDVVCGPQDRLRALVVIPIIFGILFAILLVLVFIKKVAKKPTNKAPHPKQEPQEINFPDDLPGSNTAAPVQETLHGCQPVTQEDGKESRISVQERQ
Sequence of CD40L (P29965 113-261): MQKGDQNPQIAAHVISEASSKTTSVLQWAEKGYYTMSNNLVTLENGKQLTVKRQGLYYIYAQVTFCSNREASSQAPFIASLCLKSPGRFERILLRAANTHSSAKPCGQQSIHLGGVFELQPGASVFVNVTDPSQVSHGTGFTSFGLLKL

Row | IC50 [1] [nM] | IC50 [2] [nM] | Compound | CD40L/TNFα pot. [1] | rRBACD40L [1] | rRBATNFα [2] | Kd [3] [nM] | rRBAlit [3] | GR rRBA [3] | Kd (CD40 (Homo sapiens)) [nM] | median effective concentration (EC50) for NF-κB activation [4] | Kd (CD40) [nM] | Kd (TNF-R1) [nM]
1 | 0.01 | 0.02 | CCC(=O)O[C@]1(C(=O)CCl)[C@@H](C)C[C@H]2[C@@H]3CCC4=CC(=O)C=C[C@]4(C)[C@@]3(F)[C@@H](O)C[C@@]21C [CP, clobetasol propionate] | 1.62 | 13653.4 | 13074.5 | 0.1 | 6300.0 | – | – | – | – | –
2 | 1.89 | 2.93 | C[C@@H]1C[C@H]2[C@@H]3CCC4=CC(=O)C=C[C@]4(C)[C@@]3(F)[C@@H](O)C[C@]2(C)[C@@]1(O)C(=O)CO [DEX, dexamethasone] | 1.55 | 100.0 | 100.0 | – | 100.0 | – | – | – | – | –
3 | 0.06 | 0.79 | CCOC(=O)O[C@]1(C(=O)OCCl)CC[C@H]2[C@@H]3CCC4=CC(=O)C=C[C@]4(C)[C@H]3[C@@H](O)C[C@@]21C [LE, loteprednol etabonate] | 13.96 | 3357.0 | 372.6 | 4.39 | 150.0 | – | – | – | – | –
4 | 0.3 | 14.2 | C[C@]12C=CC(=O)C=C1CC[C@@H]1[C@@H]2[C@@H](O)C[C@@]2(C)[C@H]1CC[C@]2(O)C(=O)CO [PRED, prednisolone] | 47.49 | 632.9 | 20.6 | – | 19.0 | ≈ 20 % of dexamethasone | – | – | – | –
5 | 0.43 | 0.76 | CC1(C)O[C@@H]2C[C@H]3[C@@H]4CCC5=CC(=O)C=C[C@]5(C)[C@@]4(F)[C@@H](O)C[C@]3(C)[C@]2(C(=O)CO)O1 [TA, triamcinolone acetonide] | 1.77 | 442.1 | 387.4 | 2.44 | 270.0 | – | – | – | – | –
6 | – | – | CD40L (from UniProt P29965) | – | – | – | – | – | – | 1 | – | – | –
7 | – | – | CD40L: FLAG-tagged ligand used for stimulation in the cell assays (Axxora) | – | – | – | – | – | – | – | 0.041 µg/mL and ~0.04 µg/mL | ~1 | –
8 | – | – | TNFα | – | – | – | – | – | – | – | 0.0027 µg/mL and ~0.003 µg/mL | – | ~0.5

Row | Compound | IC50 [1] [nM] | IC50 [2] [nM] | CD40L/TNFα pot. [1] | rRBACD40L [1] | rRBATNFα [2] | Kd [3] [nM] | rRBAlit [3] | GR rRBA [3] | Kd (CD40 (Homo sapiens)) [nM] | median effective concentration (EC50) for NF-κB activation [4] | Kd (CD40) [nM] | Kd (TNF-R1) [nM]
9 | CCC(=O)OCC(=O)[C@@]1(OC(=O)CC)[C@@H](C)C[C@H]2[C@@H]3CCC4=CC(=O)C=C[C@]4(C)[C@@]3(Cl)[C@@H](O)C[C@@]21C [BDP, beclomethasone dipropionate] | 0.22 | 0.1 | 0.46 | 872.2 | 2952.7 | – | – | – | – | – | – | –
10 | C[C@]12CCC(=O)C=C1CC[C@@H]1[C@@H]2[C@@H](O)C[C@@]2(C)[C@H]1CC[C@]2(O)C(=O)CO [HC, hydrocortisone] | 0.54 | 15.5 | 28.75 | 350.3 | 18.9 | – | 10 | – | – | – | – | –
